Experimental data gathered from unrelated publications.
Lines come from different studies, so protocols differ.
Target: Dual specificity mitogen-activated protein kinase kinase 2 (MAP2K2, Homo sapiens, UniProt P36507)

| Compound | effect on | action | technique | tested at | endpoint | value |
| --- | --- | --- | --- | --- | --- | --- |
| N#CC1(c2ccccn2)CCN(Cc2cc(C(=O)O)c(=O)n3ccccc23)CC1 | cell-free assay |  | competition with immobilised ligand | 1 µM | remaining binding | 100% |
| CC(C)(C)c1cc(C=C(C#N)C#N)cc(Br)c1O | enzyme activity | inhibitor |  | 0.5 µM | remaining activity | 85.8% |
| Cn1cc(-c2cccc(N3CCc4c(sc5c4CC(C)(C)C5)C3=O)c2CO)cc(Nc2ccncn2)c1=O | enzyme activity | inhibitor |  | 1 µM | inhibition | 5% |
| Cc1nn(C)cc1-c1nc2c(N3CCN(Cc4ccc(Cl)cc4)CC3)c(Cl)cnc2[nH]1 | binding |  | competition with immobilised ligand | 1 µM | remaining binding | 100% |
| Nc1ncc(-c2nc(N3CCOCC3)nc(N3CCOCC3)n2)c(C(F)F)n1 | binding |  | competition with immobilised ligand | 10 µM | remaining binding | 77% |
| COc1ncccc1-c1cnn2ccc(N3CCN(C(=O)OC(C)C)CC3)nc12 | binding |  | competition with immobilised ligand | 1 µM | remaining binding | 91% |
| O=c1[nH]c2ccccc2n1C1CCN(Cc2ccc(-c3[nH]c4cc5ncnc5cc4nc3-c3ccccc3)cc2)CC1 | cell-free assay |  |  | 0.5 µM | remaining signal | 86.6% |
| Cn1cncc1[C@@](O)(COc1ccc(C#N)cc1-c1ccc(OC(F)(F)F)cc1)c1ccc(C#N)cc1 | cell-free assay |  | competition with immobilised ligand | 1 µM | remaining binding | 74% |
| COc1cc(Nc2ncc(F)c(Nc3ccc4c(n3)NC(=O)C(C)(C)O4)n2)cc(OC)c1OC | binding |  | competition with immobilised ligand | 10 µM | inhibition | 87% |
| Cn1cc(-c2cc(F)cc(N3CCn4c(cc5c4CCCC5)C3=O)c2CO)cc(Nc2ccc(N3CCN(C4COC4)CC3)cn2)c1=O | enzyme activity | inhibitor |  | 0.1 µM | inhibition | 11% |
